Bioassay records from PubChem.
HCV NS3 hel inh: inhibitors of Hepatitis C virus NS3 helicase | inhibition, % at 10.9 µM | 290,000 compounds, 0.56% hits | NS3 helicase DNA unwinding, Cy5 molecular beacon fluorescence;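 active = inhibition above the mean of all tested compounds plus 3 SD, set per campaign, cut at about 35% in these data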
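System: NS3 helicase fragment of HCV / Schedule: 1 h at 25 °C / Control set: DMSO alone as 0% and 110 µM thioflavine S as 100% / Reagent: Cy5/quencher beacon DNA duplex and ATP to start / Technique: Cy5 fluorescence / Replication: singlicate / Evaluation: % inhibition of end-to-start signal ratio versus controls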
ZTA counter: ZTA (EBV) inhibition in EBNA-1 counter-screen; 320,000 compounds, 0.15% hits; ZTA-DNA binding, fluorescence polarization; AID 2234; P03206; inhibition, % at 11 µM; in the data active = inhibition above about 33%
Target sequence (P03206 whole entry, looked up): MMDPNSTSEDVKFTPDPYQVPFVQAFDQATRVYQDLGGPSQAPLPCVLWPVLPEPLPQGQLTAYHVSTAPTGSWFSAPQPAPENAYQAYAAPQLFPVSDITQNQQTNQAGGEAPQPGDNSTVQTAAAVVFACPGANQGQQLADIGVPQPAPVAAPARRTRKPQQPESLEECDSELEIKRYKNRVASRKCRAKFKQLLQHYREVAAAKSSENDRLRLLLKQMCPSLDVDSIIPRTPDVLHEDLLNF
HCV core dimer: blocks dimerization of HCV core protein; inhibition, % at 5 µM; 300,000 compounds, 0.33% hits; AID 1899; TR-FRET GST/Flag-core106 dimerization, 1536-well;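 active = inhibition above the mean of all tested compounds plus 3 SD, set per screening campaign, cut at about 45% in these data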
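assay system = GST-tagged and Flag-tagged HCV core protein residues 1-106 | controls = unlabelled core106 and no-GST-core106 wells | incubation = compound-protein-antibody incubation 4 h at 22.5 °C | probe or stimulus = Eu donor and XL665 acceptor anti-tag antibodies | read-out = % inhibition based on acceptor/donor emission ratio | signal = TR-FRET 671 and 617 nm emission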
EBNA-1 inh: blocks EBNA-1 binding to DNA; EBNA-1 DNA binding, fluorescence polarization; inhibition, % at 14.8 µM; 300,000 compounds, 0.34% hits; AID 1950; in the data active = inhibition above about 28%
EBNA-1 confirm: EBNA-1 (EBV) inhibition, confirmation | Recombinant EBNA-1 DBD, Cy5-DNA fluorescence polarization | shares compounds with EBNA-1 inh | inhibition, % at 14.8 µM | 830 compounds, 35% hits;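 active = mean inhibition across replicates above a set limit taken from the earlier primary screen, cut at about 28% in these data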
ZTA counter trip: counter-screen for EBNA-1 inhibitors: Epstein-Barr virus ZTA inhibitors, triplicate; 830 tested, under 10 active; Zta-ZRE DNA binding, Cy5 fluorescence polarization; shares compounds with EBNA-1 inh; AID 2328; inhibition, % at 11.1 µM;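 active = mean inhibition over triplicates above a set limit taken from the primary EBNA-1 screen, cut at about 37% in these data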;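 note: purified full length Zta protein with Cy5 labeled ZRE DNA probe; inhibitors lower polarization by freeing the labeled DNA probe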
Each line names hits and unclear results; the compound was inactive in the other large screens (follow-up assays come after a bar, where shown). Hits are enriched below; roughly 1.2% of the tested compounds scored in any of these assays.

COc1cccc(N2CC(O)=C(c3nc4ccccc4c(=O)[nH]3)C2=N)c1	EBNA-1 inh 66.8 | EBNA-1 confirm 124.5 | ZTA counter trip inactive
COc1ccc(NC(=O)c2ccc(N3C(=O)C4CC=C(Cl)CC4C3=O)cc2)cc1 (stereo not drawn)	none
COc1ccccc1C(=O)Nc1nnc(-c2ccc(F)cc2)s1	EBNA-1 inh active | EBNA-1 confirm inactive | ZTA counter trip inactive
COc1ccc(C2(c3ccc(OC)cc3)NC(=O)N(CC(=O)NCC(C)c3ccccc3)C2=O)cc1 (stereo not drawn)	none (no result: HCV NS3 hel inh, HCV core dimer, EBNA-1 inh)
COc1ccc(OC)c(/C=c2\sc3nc(-c4cccs4)nn3c2=O)c1	none
CCNc1ccc(C(=O)OCC(=O)NC(C)c2ccccc2)cc1[N+](=O)[O-] (stereo not drawn)	none
COc1ccc(/C=C/C(=O)c2c(C)nc3ccccn23)cc1	EBNA-1 inh 69 | EBNA-1 confirm 40 | ZTA counter trip inactive
CCOc1ccc(NC(=O)CC2C(=O)N(c3ccc(OC)cc3)C(=O)N2Cc2ccc(OC)cc2)cc1 (stereo not drawn)	none
Cc1nnc2ccc(-c3ccc(NS(C)(=O)=O)cc3)nn12	none
Cn1c(CNC(=O)c2ccc(Cl)c(Cl)c2)nnc1SCC(=O)Nc1sc2c(c1C#N)CCCC2	EBNA-1 inh 30.9 | EBNA-1 confirm 38.9 | ZTA counter trip inactive
Nc1cc2c(cc1C(=O)c1cccc(Br)c1)OCCO2	none
CCOc1ccc(C(=O)NCCCCNC(=O)c2ccc(OCC)cc2)cc1	EBNA-1 inh 28.1 | EBNA-1 confirm inactive | ZTA counter trip inactive
O=C(Nc1ccc2c(c1)OCO2)C1CCN(c2ccc(S(=O)(=O)N3CCOCC3)cc2)CC1	EBNA-1 inh 29.4 | EBNA-1 confirm inactive | ZTA counter trip inactive
COC(=O)c1ccccc1S(=O)(=O)N1CCC(C(=O)OCc2ccc([N+](=O)[O-])cc2)CC1	none (no result: HCV NS3 hel inh)
COc1ccc(NC(=O)C(CC(=O)O)Cc2ccccc2)cc1 (stereo not drawn)	none
N#Cc1c2ncn(CC(=O)c3ccc(Br)cc3)c(=O)c2c2n1CCC2	EBNA-1 inh 28.8 | EBNA-1 confirm 136.1 | ZTA counter trip inactive
O=C1CN(c2ccc(Cl)cc2)C2(CCCCC2)S1	none
Cc1nc2c(ccc3nc(NC(=O)C4CC4)sc32)s1	none
CCCCn1c(CN2C(=O)c3ccccc3C2=O)nc2ccccc2c1=O	EBNA-1 inh 31.6 | EBNA-1 confirm 31.2 | ZTA counter trip inactive
O=C(CCC(=O)Nc1ccc(Br)cc1)N/N=C/c1ccc(O)cc1	EBNA-1 inh 28 | EBNA-1 confirm inactive | ZTA counter trip inactive
COC(=O)c1ccc(/C=N/NC(=O)CC(=O)NCc2cccnc2)cc1	none
Cc1ccc(Cl)cc1NS(=O)(=O)c1ccc2oc(=O)ccc2c1	none
O=C(CNC(=O)c1ccccc1F)NCC(c1cccs1)N1CCOCC1 (stereo not drawn)	none (no result: HCV NS3 hel inh, HCV core dimer, EBNA-1 inh)
COc1ccc2cc(C(=O)/C=C/c3cc(OC)c(OC)c(OC)c3)ccc2c1	EBNA-1 inh 47.9 | EBNA-1 confirm inactive | ZTA counter trip inactive
Cc1ccc(S(=O)(=O)N2CCN(CCOc3c(Cl)cccc3Cl)CC2)cc1C	none (no result: HCV NS3 hel inh, HCV core dimer, EBNA-1 inh)
CCOC(=O)C(Cc1ccc(NC(=O)/C(=C/c2ccccc2)NC(=O)c2ccccc2)cc1)N1C(=O)c2ccccc2C1=O (stereo not drawn)	HCV core dimer 58.3, EBNA-1 inh 40.6 | EBNA-1 confirm inactive | ZTA counter trip inactive
COc1ccccc1CNC(=O)c1ccc2nc3[nH]c4ccccc4c3nc2c1	EBNA-1 inh 65.1 | EBNA-1 confirm 67.4 | ZTA counter trip inactive
Cc1cccc(N2CCN(C(=O)CCC(=O)N3CC(C)Oc4ccc(C)cc43)CC2C)c1 (stereo not drawn)	none
CC(C)CNC(=S)N(Cc1ccco1)Cc1cc2cc3c(cc2[nH]c1=O)OCCO3	EBNA-1 inh 61.2 | EBNA-1 confirm inactive | ZTA counter trip inactive
Cc1sc2nc(SCC(=O)Nc3ccccc3F)[nH]c(=O)c2c1C	EBNA-1 inh 30 | EBNA-1 confirm 42 | ZTA counter trip inactive
CC(=O)NCC1CCCN(C(=O)c2ccc(OC3CCN(Cc4ccccn4)CC3)cc2)C1 (stereo not drawn)	none
CCCCc1cc(=O)oc2c3c(cc(OCC(=O)N4CCC[C@H]4C(=O)O)c12)OC(C)(C)CC3	none
COc1ccc(Br)cc1CNC(=O)Cn1nc(C)n2cccc2c1=O	none
C=CCn1c(SCC(=O)NCc2ccco2)nc2sc(C)c(C)c2c1=O	EBNA-1 inh 41.6 | EBNA-1 confirm inactive | ZTA counter trip inactive
CN(C)N1C(=O)/C(=C/c2ccco2)SC1=Nc1ccccc1	none (no result: HCV NS3 hel inh)
O=C(Nc1ccc2oc(-c3ccccc3)nc2c1)c1ccccc1F	EBNA-1 inh 34.8 | EBNA-1 confirm inactive | ZTA counter trip inactive
Cc1ccc(-n2c(=O)c3ccc(C(=O)NCc4ccco4)cc3n(Cc3ccccc3C#N)c2=O)cc1	EBNA-1 inh 49.6 | EBNA-1 confirm inactive | ZTA counter trip inactive
COc1ccc(-c2cc(C)no2)cc1S(=O)(=O)NCc1ccc(OC(C)C)cc1	none
Clc1ccc(Cn2cnc3ccccc32)cc1	none
COc1cc(C(=O)NC2CC(C)(C)Cc3c2cnn3-c2ccccc2)cc(OC)c1OC (stereo not drawn)	EBNA-1 inh 32 | EBNA-1 confirm 34 | ZTA counter trip inactive
N#C/C(=C(/O)COC(=O)CSc1ccc2ccccc2c1)c1nc2ccccc2[nH]1	EBNA-1 inh 39.1 | EBNA-1 confirm inactive | ZTA counter trip inactive
Cc1ccccc1OCCn1cc(/C=C(\C#N)C(=O)NCc2ccco2)c2ccccc21	EBNA-1 inh 33.7 | EBNA-1 confirm 51.4 | ZTA counter trip inactive
Cc1ccc(C2CC(c3cccs3)=NN2C(=O)CSc2nc(=O)n3cc(C)ccc3n2)cc1 (stereo not drawn)	EBNA-1 inh 41.5 (no result: HCV NS3 hel inh) | EBNA-1 confirm inactive | ZTA counter trip inactive
COCCNC(=O)CCn1nc(-c2ccc(C)cc2)ccc1=O	none
O=C1/C(=C/c2ccco2)CCc2ccccc21	none
COc1ccc2c(c1)sc(=NC(=O)CS(=O)(=O)c1ccc(F)cc1)n2C	none (no result: HCV NS3 hel inh)
Cc1ccc2oc(-c3cccc(NC(=O)Cc4cccs4)c3)nc2c1	EBNA-1 inh 33.7 | EBNA-1 confirm inactive | ZTA counter trip inactive
Cc1ccc(N2C(=O)N3[C@H](c4ccc(F)cc4)[C@@H]4C(=O)N(C5CCCCC5)C(=O)[C@@H]4[C@]3(Cc3ccccc3)C2=O)cc1	none
Cc1cc([N+](=O)[O-])cnc1NC(C)c1ccccc1 (stereo not drawn)	none
COCCOC(=O)c1c(NC(=O)CNc2ccc(C)c(F)c2)sc(C(N)=O)c1C	EBNA-1 inh 42.0 | EBNA-1 confirm inactive | ZTA counter trip inactive
Cc1c(NC(=O)COC(=O)c2cc(-c3ccc(-c4ccccc4)cc3)nc3ccccc23)c(=O)n(-c2ccccc2)n1C	HCV core dimer 49.2, EBNA-1 inh 31.4 | EBNA-1 confirm inactive | ZTA counter trip inactive
Cc1cccc(C)c1NC(=O)Cn1nnc(C(=O)Nc2ccc(F)cc2F)c1N	EBNA-1 inh 28.0 | EBNA-1 confirm 29.2 | ZTA counter trip inactive
COc1ccc2nc(-c3ccccc3)cc(C(=O)OCC(=O)N3CC(C)OC(C)C3)c2c1 (stereo not drawn)	none (no result: HCV NS3 hel inh, HCV core dimer, EBNA-1 inh)
